Consider six molecules from ChEMBL document CHEMBL1129409, “5-HT1D receptor agonist properties of novel 2-[5-[[(trifluoromethyl)sulfonyl]oxy]indolyl]ethylamines and their use as synthetic intermediates” (J Med Chem, 1996).

In data set [1] the test system is Cavia porcellus. The experiment in a line: Effect of 6.250 (umol/kg, sc) compound on guinea pig rectal temperature (Hypothermia). It is filed as functional. In a few lines: (§1)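 Male guinea pigs housed individually at least 1 h before testing, groups of five. Compound given sc in 0.25% methylcellulose (equimolar citric acid for free bases), 5 mL/kg. Rectal probe inserted 3-4 cm; temperature read before dosing and at 60 min. Reported as change from the 0 min value, mean ± SEM (n=4-5).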

Data set [2] deals with Cavia porcellus. Kind of data set: The level of 5-HIAA (prefrontal cortex) measured by means of HPCL with electrochemical detection methods at 6.250 (umol/kg, sc). It is filed as functional. In a few lines:
(§2)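 Male Dunkin-Hartley guinea pigs dosed sc in 0.25% methylcellulose (citric acid added for free bases), 5 mL/kg. Decapitated 60 min after dosing; prefrontal cortex and hypothalamus dissected on ice and stored at -80 °C. 5-HT and 5-HIAA measured by HPLC-electrochemical detection. Expressed as % of vehicle controls, mean ± SEM (n=4-5); ANOVA with Fisher's PLSD.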

The test system of data set [3] is Cavia porcellus. Kind of data set: The level of 5-HIAA (hypothalamus) measured by means of HPCL with electrochemical detection methods at 6.250 (umol/kg, sc). It is filed as functional. In a few lines: as §2
For data set [4], the system named is Cavia porcellus. Kind of data set: The level of 5-HT (prefrontal cortex) measured by means of HPCL with electrochemical detection methods at 6.250 (umol/kg, sc). It is filed as functional. An outline of the steps:
as §2

A short description of data set [5]: Distribution coefficient (LogD) of compound reported. The data set is classed as physicochemical. To be noted: octanol/water. An outline of the steps:
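log D calculated with Pallas version 1.2.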

Data set [6] has as its target T1, 5-hydroxytryptamine receptor 1D (Homo sapiens, UniProt P28221). Kind of data set: Displacement of [3H]-5-HT from human 5-hydroxytryptamine 1D receptor alpha expressed in HEK 293 cells. The data set is classed as cell-based, HEK293. An outline of the steps:
(§3)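 HEK 293 microsomal membranes expressing human 5-HT1Dα or 5-HT1Dβ, in 50 mM Tris-HCl buffer with 4 mM CaCl2, 0.1% ascorbic acid, pargyline and leupeptine. [3H]-5-HT (final 0.01-150 nM) incubated with membranes and displacer for 30 min at 25 °C. Glass-fibre filtration, then scintillation counting. Nonspecific binding taken with 10^-5 M 5-HT. Nonlinear least-squares fitting (EBDA/LIGAND); mean ± SEM, n=3.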
(In general: In a radioligand displacement assay an active substance lowers the binding of a labelled ligand.)

Data set [7] has as its target T1, 5-hydroxytryptamine receptor 1D. Kind of data set: (§4) Compound was tested for binding affinity against cloned human 5-hydroxytryptamine 1D receptor alpha expressed in CHO-K1 cells. It is filed as cell-based. An outline of the steps: (§5)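 CHO cell membranes expressing cloned human 5-HT1A, 5-HT1Dα or 5-HT1Dβ receptors, or rat D2 receptors (20-60 µg protein). Radioligands: [3H]-8-OH-DPAT (5-HT1A), [3H]-5-HT (5-HT1D), [3H]U-86170 (D2). Buffers at pH 7.4: 50 mM Tris/5 mM MgCl2 (5-HT1A); the same with 0.1% ascorbic acid (5-HT1D); 20 mM HEPES/10 mM MgSO4 (D2). Nonspecific binding defined with lisuride, serotonin and haloperidol respectively. 11 concentrations in duplicate, 1 h at room temperature (5-HT1D protected from light), filtration.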

Data set [8] deals with T2, 5-hydroxytryptamine receptor 1A (Homo sapiens, UniProt P08908).
T2 sequence (P08908 whole entry): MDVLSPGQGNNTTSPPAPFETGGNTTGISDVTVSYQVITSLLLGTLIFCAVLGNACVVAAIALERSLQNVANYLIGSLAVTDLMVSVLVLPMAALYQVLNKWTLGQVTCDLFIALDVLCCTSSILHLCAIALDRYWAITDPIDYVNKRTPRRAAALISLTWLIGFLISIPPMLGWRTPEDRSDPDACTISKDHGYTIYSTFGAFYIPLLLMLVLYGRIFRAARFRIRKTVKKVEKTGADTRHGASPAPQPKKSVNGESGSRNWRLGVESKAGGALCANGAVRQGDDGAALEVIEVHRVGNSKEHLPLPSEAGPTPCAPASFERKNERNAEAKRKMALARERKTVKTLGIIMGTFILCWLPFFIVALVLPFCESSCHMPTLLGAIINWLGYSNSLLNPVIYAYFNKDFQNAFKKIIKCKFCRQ
The experiment in a line: Compound was tested for binding affinity against cloned human 5-hydroxytryptamine 1A receptor expressed in CHO-K1 cells. It is filed as cell-based. In a few lines:
(§6)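 CHO cell membranes expressing cloned human 5-HT1A, 5-HT1Dα or 5-HT1Dβ receptors, or rat D2 receptors (20-60 µg protein). Buffers at pH 7.4: 50 mM Tris/5 mM MgCl2 (5-HT1A); the same with 0.1% ascorbic acid (5-HT1D); 20 mM HEPES/10 mM MgSO4 (D2). Nonspecific binding defined with lisuride, serotonin and haloperidol respectively. 11 concentrations in duplicate, 1 h at room temperature (5-HT1D protected from light), filtration.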

Data set [9] relates to Cavia porcellus. Kind of data set: The level of 5-HIAA (prefrontal cortex) measured by means of HPCL with electrochemical detection methods at 50(umol/kg, sc). It is filed as functional. An outline of the steps: as §2
The target in data set [10] is T3, 5-hydroxytryptamine receptor 1B (Homo sapiens, UniProt P28222). Kind of data set: Compound was tested for binding affinity against cloned human 5-hydroxytryptamine 1D receptor beta expressed in CHO-K1 cells. It is filed as cell-based.
T3 sequence (P28222 whole entry): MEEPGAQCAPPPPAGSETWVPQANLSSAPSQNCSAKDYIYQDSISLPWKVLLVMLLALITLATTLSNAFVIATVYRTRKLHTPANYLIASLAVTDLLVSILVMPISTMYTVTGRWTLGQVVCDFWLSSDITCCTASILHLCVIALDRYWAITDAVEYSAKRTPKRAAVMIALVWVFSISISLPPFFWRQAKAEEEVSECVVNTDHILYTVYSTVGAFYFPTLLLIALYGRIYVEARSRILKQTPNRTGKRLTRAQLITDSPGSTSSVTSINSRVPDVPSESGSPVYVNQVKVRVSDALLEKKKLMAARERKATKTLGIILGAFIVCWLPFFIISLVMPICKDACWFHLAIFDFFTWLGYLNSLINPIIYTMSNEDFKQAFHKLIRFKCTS
Data set [11] concerns the target T1, 5-hydroxytryptamine receptor 1D. The description is as §4. It is filed as cell-based. An outline of the steps:
as §6
The source holds these as a separate data set.

Data set [12] has as its system Cavia porcellus. Kind of data set: The level of 5-HT (prefrontal cortex) measured by means of HPCL with electrochemical detection methods at 50(umol/kg, sc). It is filed as functional. In a few lines:
as §2

The subject of data set [13] is Cavia porcellus. The experiment in a line: The level of 5-HIAA (hypothalamus) measured by means of HPCL with electrochemical detection methods at 50(umol/kg, sc). It is filed as functional. In a few lines:
as §2

The test system of data set [14] is Cavia porcellus. The experiment in a line: Effect of 12.5 (umol/kg, sc) compound on guinea pig rectal temperature; Hypothermia 0-60 delta degree C. The data set is classed as functional. An outline of the steps:
as §1

Data set [15] deals with Cavia porcellus. The experiment in a line: The level of 5-HT (hypothalamus) measured by means of HPCL with electrochemical detection methods at 50(umol/kg, sc). It is filed as functional. An outline of the steps:
as §2

Data set [16] deals with Cavia porcellus. Kind of data set: Effect of 50(umol/kg, sc) compound on guinea pig rectal temperature; Hypothermia 0-60 delta degree C. It is filed as functional. In a few lines: as §1
Data set [17] addresses T1, 5-hydroxytryptamine receptor 1D. The experiment in a line: Ratio of receptor binding affinities of 5-hydroxytryptamine 1D receptor alpha vs 5-hydroxytryptamine 1D receptor beta.
The target in another data set is D(2) dopamine receptor (Rattus norvegicus, UniProt P61169). The experiment in a line: Binding affinity for rat dopamine D2 receptor expressed in CHO-K1 cells. The data set is classed as cell-based. An outline of the steps:
as §5

Data set [18] has as its target T1, 5-hydroxytryptamine receptor 1D. Kind of data set: Compound was tested for binding affinity against human 5-hydroxytryptamine 1D receptor alpha clones expressed in human embryonic kidney (HEK 293) cells line. The data set is classed as cell-based, HEK293. In a few lines:
as §3

Data set [19] concerns the target T3, 5-hydroxytryptamine receptor 1B. The experiment in a line: Compound was tested for binding affinity against human 5-hydroxytryptamine 1D receptor beta clones expressed in human embryonic kidney (HEK 293) cells line. It is filed as cell-based, HEK293. In a few lines:
as §3

For data set [20] the target is unchanged. The experiment in a line: Compound was tested for binding affinity against cloned human 5-HT1D beta receptor expressed in CHO-K1 cells. It is filed as cell-based. An outline of the steps: as §5

T1 sequence (P28221 whole entry): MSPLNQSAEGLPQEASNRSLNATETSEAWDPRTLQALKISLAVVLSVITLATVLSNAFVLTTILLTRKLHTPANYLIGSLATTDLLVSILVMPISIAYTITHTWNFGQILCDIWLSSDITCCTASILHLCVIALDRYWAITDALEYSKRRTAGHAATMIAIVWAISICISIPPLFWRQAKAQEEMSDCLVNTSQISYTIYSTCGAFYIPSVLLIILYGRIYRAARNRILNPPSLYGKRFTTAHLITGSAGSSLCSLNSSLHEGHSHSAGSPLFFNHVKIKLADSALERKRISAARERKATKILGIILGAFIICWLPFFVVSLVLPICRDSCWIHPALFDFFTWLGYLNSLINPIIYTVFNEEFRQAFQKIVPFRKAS
Chain of D(2) dopamine receptor (P61169 whole entry): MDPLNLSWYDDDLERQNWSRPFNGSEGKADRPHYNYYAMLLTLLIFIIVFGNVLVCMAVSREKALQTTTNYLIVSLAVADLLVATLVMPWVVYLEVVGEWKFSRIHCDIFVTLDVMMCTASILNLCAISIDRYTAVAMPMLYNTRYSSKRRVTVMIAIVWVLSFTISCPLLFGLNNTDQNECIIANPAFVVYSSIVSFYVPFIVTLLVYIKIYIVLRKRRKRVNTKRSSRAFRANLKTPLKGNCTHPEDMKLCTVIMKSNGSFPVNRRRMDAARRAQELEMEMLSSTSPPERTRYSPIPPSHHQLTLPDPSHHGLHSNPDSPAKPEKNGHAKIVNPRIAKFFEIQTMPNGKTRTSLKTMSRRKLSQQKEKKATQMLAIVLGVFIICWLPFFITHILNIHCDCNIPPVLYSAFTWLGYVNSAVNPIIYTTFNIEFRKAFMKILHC

As for `CCCN(CCC)C1CCc2cccc(O)c2C1` (stereo unspecified) [8-OH-DPAT], the Others with Cavia porcellus [1] came out at 0.22; in the data set on Cavia porcellus [2], 34%; in the data set on Cavia porcellus [3], 37%; in the data set on Cavia porcellus [4], 126%.

`CCCN(CCC)CCc1c[nH]c2ccc(OCc3ccccc3)cc12` displayed a logD in data set [5] of 3.08. For the same molecule, the IC50 in data set [6] and in data set [7] was 470 nM throughout.

Consider `COc1ccc(CNC(=O)/C=C/c2ccc3[nH]cc(CCN(C)C)c3c2)cc1`, for which the inhibitory constant (Ki) in [8] turned out to be 1.3 nM; in [10], 0.2 nM; in [11], 0.3 nM. In data set [5], this molecule displayed a log distribution coefficient (logD) of 1.71. The Others with Cavia porcellus [9] is listed as 37%; in the data set on Cavia porcellus [12], 94%; with Cavia porcellus [13], 49%; with Cavia porcellus [14] it was -1.62; in the data set with Cavia porcellus [15] it was 121%; in the data set on Cavia porcellus [16], -2.62.

With `CCN(CC)CCc1c[nH]c2ccc(OCc3ccccc3)cc12`, in [5], the logD stood at 2.18. Moreover, the IC50 in data set [6] and in data set [7] was 110 nM each time.

For `CCCN(CCC)CCc1c[nH]c2ccc(O)cc12`, the logD in [5] was determined as 1.24. Besides, the IC50 in data set [6] and in data set [7] was 820 nM in each case.

Regarding `CCCN(CCC)CCc1c[nH]c2ccc(OS(=O)(=O)C(F)(F)F)cc12`, the Ki in data set [8] stood at 23 nM; on D(2) dopamine receptor it was 502 nM; in data set [20], 246 nM; in data set [11], 190 nM. The logD in data set [5] turned out to be 2.21. In addition, the Ratio in data set [17] stood at 1.3. Moreover, the IC50 in data set [18] worked out at 170 nM; in data set [19], 660 nM.

As usually defined, the logD is the decadic logarithm of the distribution of all forms, ionised or not, between an organic phase and buffer at a given pH. As a reminder, the IC50 is the concentration that gives 50% inhibition. A lower IC50 goes with higher potency. By Ki is commonly meant a dissociation constant, usually derived from enzyme kinetics or from competition with a known ligand. Higher therefore signals a looser hold on the target.
